For data set [1], the target named is T1, Multidrug efflux pump subunit AcrB (Escherichia coli (strain K12)) (UniProt P31224).
T1 sequence (whole entry): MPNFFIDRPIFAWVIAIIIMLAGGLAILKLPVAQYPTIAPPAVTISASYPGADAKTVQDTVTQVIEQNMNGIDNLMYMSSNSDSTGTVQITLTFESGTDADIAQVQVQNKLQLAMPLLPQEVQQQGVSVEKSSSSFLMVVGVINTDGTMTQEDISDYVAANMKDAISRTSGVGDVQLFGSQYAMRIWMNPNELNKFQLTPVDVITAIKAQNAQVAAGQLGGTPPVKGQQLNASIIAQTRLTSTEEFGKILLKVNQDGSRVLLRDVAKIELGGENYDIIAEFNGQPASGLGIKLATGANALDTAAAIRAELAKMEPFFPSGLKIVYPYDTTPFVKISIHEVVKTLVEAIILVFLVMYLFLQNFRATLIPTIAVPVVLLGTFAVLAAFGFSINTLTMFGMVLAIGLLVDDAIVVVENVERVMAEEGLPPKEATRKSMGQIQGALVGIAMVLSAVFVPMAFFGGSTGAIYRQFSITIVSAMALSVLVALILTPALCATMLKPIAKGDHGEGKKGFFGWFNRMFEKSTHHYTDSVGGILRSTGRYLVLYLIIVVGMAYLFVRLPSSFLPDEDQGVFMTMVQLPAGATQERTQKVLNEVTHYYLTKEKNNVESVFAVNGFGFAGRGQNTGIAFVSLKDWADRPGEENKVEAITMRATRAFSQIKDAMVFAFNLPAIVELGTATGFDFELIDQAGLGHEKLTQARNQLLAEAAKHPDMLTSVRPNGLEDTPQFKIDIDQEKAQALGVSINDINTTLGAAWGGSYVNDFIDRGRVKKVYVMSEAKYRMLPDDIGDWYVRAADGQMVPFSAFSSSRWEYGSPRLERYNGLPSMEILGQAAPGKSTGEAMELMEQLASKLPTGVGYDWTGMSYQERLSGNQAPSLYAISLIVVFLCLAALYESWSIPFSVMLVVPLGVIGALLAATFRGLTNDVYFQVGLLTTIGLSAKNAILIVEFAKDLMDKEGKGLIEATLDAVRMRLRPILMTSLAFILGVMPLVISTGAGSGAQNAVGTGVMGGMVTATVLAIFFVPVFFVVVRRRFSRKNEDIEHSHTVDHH
Description: Inhibition of AcrB in Escherichia coli BW25113 assessed as potentiation of tetraphenylphosphonium induced antibacterial activity by measuring fold change in tetraphenylphosphonium MIC at 256 ug/ml measured after 18 hrs by checkerboard titration method relative to tetraphenylphosphonium alone. The following applies: dose 256.0 µg/ml.

For data set [2], the system named is Cell membrane. Description: Induction of inner membrane permeabilization in CCCP treated wild type Escherichia coli BW25113 at 64 to 256 ug/ml measured after 10 mins by Di0C2(3) probe based fluorimetric method. The following applies: escherichia coli bw25113, 10 min, dose 64-256 µg/ml. The essentials:
(§1)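 Cells left untreated or exposed to compound at 8-256 µg/mL for 10 min, then DiOC2(3) added and fluorescence followed to plateau. Cells re-energized with 0.5% glucose; membrane potential build-up read as fluorescence rise to plateau, then dissipated with CCCP.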

Data set [3] has as its target T1, Multidrug efflux pump subunit AcrB (Escherichia coli (strain K12)). The experiment in a line: Inhibition of AcrB in Escherichia coli BW25113 assessed as potentiation of tetraphenylphosphonium induced antibacterial activity by measuring fold change in tetraphenylphosphonium MIC at 128 ug/ml measured after 18 hrs by checkerboard titration method relative to tetraphenylphosphonium alone. The following applies: dose 128.0 µg/ml.

Data set [4] can be described thus: Growth inhibition of Escherichia coli BW25113 expressing AcrB after 18 hrs by broth microdilution assay. The essentials: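 MIC determined by 96-well broth microdilution in E. coli BW25113 expressing AcrB ((+)AcrB) and an isogenic acrB-deleted strain ((-)AcrB). Used to set the compound concentrations for synergy testing that produce no direct antibacterial effect.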

Data set [5] concerns the target T1, Multidrug efflux pump subunit AcrB (Escherichia coli (strain K12)). The experiment in a line: Inhibition of AcrB in Escherichia coli BW25113 assessed as potentiation of erythromycin induced antibacterial activity by measuring fold change in erythromycin MIC at 32 ug/ml measured after 18 hrs by checkerboard titration method relative to erythromycin alone. The following applies: dose 32.0 µg/ml.

Data set [6] relates to Cell membrane. The experiment in a line: Induction of inner membrane permeabilization in CCCP treated wild type Escherichia coli BW25113 at 16 ug/ml measured after 10 mins by Di0C2(3) probe based fluorimetric method. The following applies: escherichia coli bw25113, 10 min, dose 16 µg/ml. The essentials: as §1

The structures appear in SMILES notation. In brackets after ≈: the same amount, converted by molar mass.

For the molecule `Oc1ccc(CCCCCc2ccc(O)c(O)c2)cc1O`, the fold change (FC) in data set [1] was found to be 32.

With `C[C@H](Cc1ccc(O)c(O)c1)[C@@H](C)Cc1ccc(O)c(O)c1` [MASOPROCOL], the Activity result in the data set with Cell membrane [2] is reported as “Toxic”. Turning to `O=C(NCCc1ccc(O)c(O)c1)c1cc(O)c(O)c(O)c1`, the fold change (FC) in data set [3] is 4.

The molecule `Cc1ccc(C(=O)NCCc2ccc(O)c(O)c2)cc1` displayed an MIC in data set [4] of 64 µg/mL (≈ 236 µM). Also, the fold change (FC) in data set [5] is 4. As to `Oc1ccc(CCCCc2cc3cccc4ccc5cccc2c5c43)cc1O`, the Activity result in the data set on Cell membrane [6] is recorded as “Non-Toxic”.
